Experimental data from ChEMBL document CHEMBL1135814, “Aldisine alkaloids from the Philippine sponge Stylissa massa are potent inhibitors of mitogen-activated protein kinase kinase-1 (MEK-1)” (J Med Chem, 2002).

How the values were obtained:
[1] = target: Serine/threonine-protein kinase RAF and Dual specificity mitogen-activated protein kinase kinase 1 (Raf/MEK) (Homo sapiens, UniProt P04049+Q02750); assay: Inhibition of kinase activity of Raf/MEK/ERK kinase cascade in ELISA; format: protein assay
[2] = target: Dual specificity mitogen-activated protein kinase kinase 1 (Homo sapiens, UniProt Q02750); assay: Inhibition of MEK1 phosphorylation by activated human recombinant Raf
[3] = test system: LoVo; assay: Inhibition of human adenocarcinoma cell line LoVo proliferation; format: functional, cell-based
Procedure, shortened: (§1)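 Cells grown in RPMI 1640 with 10% fetal bovine serum, L-glutamine and penicillin/streptomycin. Compounds from 100% DMSO stocks were diluted in complete medium and applied at varying concentrations. Growth inhibition was read by sulforhodamine B staining, reported as IC50.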

[4] = test system: Caco-2; assay: Inhibition of human adenocarcinoma cell line Caco-2 proliferation; format: functional, cell-based; procedure, shortened: as §1

Sequence of Dual specificity mitogen-activated protein kinase kinase 1 (Q02750 whole entry): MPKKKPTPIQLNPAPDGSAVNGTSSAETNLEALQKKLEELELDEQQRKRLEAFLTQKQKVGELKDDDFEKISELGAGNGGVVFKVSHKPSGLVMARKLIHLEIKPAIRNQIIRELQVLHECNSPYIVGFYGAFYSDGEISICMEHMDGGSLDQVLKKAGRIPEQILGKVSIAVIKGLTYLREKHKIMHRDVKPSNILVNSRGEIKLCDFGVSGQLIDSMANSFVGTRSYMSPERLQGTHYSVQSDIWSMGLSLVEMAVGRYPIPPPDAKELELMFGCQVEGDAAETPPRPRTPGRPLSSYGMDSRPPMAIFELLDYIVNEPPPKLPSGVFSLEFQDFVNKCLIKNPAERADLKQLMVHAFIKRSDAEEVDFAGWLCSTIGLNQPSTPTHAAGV

Nc1nc(C2CCNC(=O)c3[nH]c(Br)c(Br)c32)c[nH]1 (stereo not drawn)
IC50 [1]: 1288 nM
IC50 [2]: > 2500 nM
IC50 [3]: > 10 µM
IC50 [4]: > 10 µM

Nc1ncc(/C=C/CNC(=O)c2cc(Br)c(Br)[nH]2)[nH]1 [OROIDIN]
IC50 [1]: > 2500 nM
IC50 [2]: > 2500 nM
IC50 [3]: > 10 µM
IC50 [4]: > 10 µM

O=C1CCNC(=O)c2[nH]c(Br)cc21
IC50 [3]: > 10 µM
IC50 [4]: > 10 µM

NC(=O)c1cc(Br)c(Br)[nH]1
IC50 [1]: > 2500 nM
IC50 [2]: > 2500 nM
IC50 [3]: > 10 µM
IC50 [4]: > 10 µM

NC1=N/C(=C2/CCNC(=O)c3[nH]ccc32)C(=O)N1 [DEBROMOHYMENIALDISINE]
IC50 [1]: 881 nM
IC50 [2]: > 2500 nM
IC50 [3]: > 10 µM
IC50 [4]: > 10 µM

CSCC[C@H](NC(=O)c1ccc(NC[C@@H](N)CS)cc1-c1ccccc1)C(=O)O
IC50 [3]: 0.05 µM
IC50 [4]: > 10 µM

NC1=NC(=O)/C(=C2\CCNC(=O)c3[nH]c(Br)cc32)N1 [HYMENIALDISINE]
IC50 [3]: 0.71 µM
IC50 [4]: > 7.8 µM

NC1=N/C(=C2\CCNC(=O)c3[nH]c(Br)cc32)C(=O)N1
IC50 [3]: 0.586 µM
IC50 [4]: > 3.87 µM

O=C1CCNC(=O)c2[nH]ccc21 [ALDISIN]
IC50 [1]: > 2500 nM
IC50 [2]: > 2500 nM
IC50 [3]: > 10 µM
IC50 [4]: > 10 µM
